ChEMBL document CHEMBL5108087, “Synthesis and biological evaluation of paeoveitol D derivatives as new melatonin receptor agonists with antidepressant activities” (RSC Med Chem, 2022)
Activity calls are given as the source filed them. No cut-off for these calls is given here.

Key:
[1] = target: T1, Melatonin receptor type 1B (Homo sapiens, UniProt P49286); test: Agonist activity at human MT2 receptor expressed in HEK293 cells by Fluo-8 based calcium assay; format: functional, cell-based
T1 sequence (P49286 whole entry): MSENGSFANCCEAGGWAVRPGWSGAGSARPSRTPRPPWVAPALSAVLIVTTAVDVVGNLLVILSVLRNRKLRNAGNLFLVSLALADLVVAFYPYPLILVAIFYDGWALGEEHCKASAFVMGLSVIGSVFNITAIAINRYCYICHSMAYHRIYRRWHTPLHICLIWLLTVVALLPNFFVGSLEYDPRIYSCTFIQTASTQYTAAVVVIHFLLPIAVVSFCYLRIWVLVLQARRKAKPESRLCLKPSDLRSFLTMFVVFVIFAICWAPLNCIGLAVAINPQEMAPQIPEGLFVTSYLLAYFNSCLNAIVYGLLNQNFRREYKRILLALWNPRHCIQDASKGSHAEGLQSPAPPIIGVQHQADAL

Mus musculus [2] = test: Antidepressant activity in kunming mouse assessed as increase in 5-HT level in thalamus at 160 mg/kg, po measured after 14 days by HPLC-ECD analysis; format: functional, organism-based; conditions: time 14.0 day
Outline: (§1)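 Male Kunming mice dosed orally with vehicle or 160 mg kg−1 for 14 days, then killed by cervical dislocation. Brain regions dissected on ice, homogenized in 0.2 M perchloric acid with 0.1 mM EDTA and spun at 4 °C for 20 min. Supernatant analysed by HPLC-ECD at +0.50 V, mobile phase pH 3.0. Amounts given in ng g−1 as mean ± SEM, n = 12.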

[3] = target: T2, Melatonin receptor type 1A (Homo sapiens, UniProt P48039); test: (§2) Agonist activity at human MT1 receptor transfected in HEK293T cells co-transfected with tet-inducible luciferase reporter plasmid, pCDNA3.1(+)-CMV-betaArrestin2-tev plasmid and TANGO plasmid assessed as tango arrestin recruitment by measuring maximum activity incubated for 24 hrs by TANGO-GPCR assay based luminescence plate reader analysis relative to agomelatine; format: functional, cell-based; conditions: filed as agonist
Outline: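 Tango arrestin recruitment: 293T cells transiently transfected with a tet-inducible luciferase reporter, CMV-βArrestin2-TEV and TANGO receptor plasmids. On day 2, replated at 20 000 cells per well on poly-L-lysine. Drug added on day 3. On day 4, luciferase reagent added for 20 min and luminescence counted. Curves fitted; data given as mean ± SD.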

Mus musculus [4] = test: Antidepressant activity in kunming mouse assessed as increase in dopamine level in striatum at 160 mg/kg, po measured after 14 days by HPLC-ECD analysis; format: functional, organism-based; conditions: time 14.0 day; outline: as §1
Mus musculus [5] = test: Antidepressant activity in kunming mouse assessed as increase in 5-HT level in striatum at 160 mg/kg, po measured after 14 days by HPLC-ECD analysis; format: functional, organism-based; conditions: time 14.0 day; outline: as §1
[6] = Subacute toxicity in Kunming mouse assessed as effect on kidney structure at 240 mg/kg, po administered for 14 days; format: organism-based; conditions: in vivo, 336 h, time 14 day
Outline: (§3)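 Subacute oral study following OECD 425. Animals randomised into two groups of six. Vehicle control received 0.5% CMC-Na orally for 14 consecutive days; the treated group received 240 mg kg−1 body weight orally for 14 consecutive days.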

Mus musculus [7] = test: Antidepressant activity in Kunming mouse assessed as decrease in immobility time at 80 mg/kg, po and measured after 14 days by forced swim test relative to control; format: functional; parameters: scale not given: the % may be the effect or the level left; conditions: time 14 day
Outline: (§4)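 Male Kunming mice, 15–18 g, given the test compound orally for 14 days. Forced swim then done in a cylinder 25 cm high and 15 cm in diameter, water 10 cm deep at 25 ± 1 °C. Swim lasted 6 min and immobility over the final 4 min was video-scored against the vehicle group.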

Mus musculus [8] = test: Antidepressant activity in kunming mouse assessed as decrease in 5-HIAA level in striatum at 160 mg/kg, po measured after 14 days by HPLC-ECD analysis; format: functional, organism-based; conditions: time 14.0 day; outline: as §1
Mus musculus [9] = test: Antidepressant activity in kunming mouse assessed as decrease in 5-HIAA level in hippocampus at 160 mg/kg, po measured after 14 days by HPLC-ECD analysis; format: functional, organism-based; conditions: time 14.0 day; outline: as §1
[10] = target: T2, Melatonin receptor type 1A; test: as §2, with “recruitment” for “recruitment by measuring maximum activity”, “analysis” for “analysis relative to agomelatine”; format: functional, cell-based
Mus musculus [11] = test: Antidepressant activity in kunming mouse assessed as decrease in 5-HIAA level in hypothalamus at 160 mg/kg, po measured after 14 days by HPLC-ECD analysis; format: functional, organism-based; conditions: time 14.0 day; outline: as §1
Mus musculus [12] = test: Antidepressant activity in Kunming mouse assessed as decrease in immobility time at 10 to 160 mg/kg, po administered two times at 1 hrs and 24 hrs and measured at last 4 mins of 6 mins test by forced swim test; format: functional, organism-based; conditions: dose 10-160 mg/kg, time 1444.0 min
Outline: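 Male Kunming mice, 15–18 g, housed six per cage at 22 ± 1 °C on a 12 h light/dark cycle. Oral dosing 24 h and 1 h before the test. Each mouse placed in a cylinder (25 cm high, 15 cm diameter) holding 10 cm of water at 25 ± 1 °C and made to swim 6 min; immobility over the last 4 min scored by video tracking.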

Mus musculus [13] = test: Antidepressant activity in kunming mouse assessed as increase in 5-HT level in hippocampus at 160 mg/kg, po measured after 14 days by HPLC-ECD analysis; format: functional, organism-based; conditions: time 14.0 day; outline: as §1
Mus musculus [14] = test: Antidepressant activity in kunming mouse assessed as decrease in DOPAC level in striatum at 160 mg/kg, po measured after 14 days by HPLC-ECD analysis; format: functional, organism-based; conditions: time 14.0 day; outline: as §1
[15] = Cmax in Kunming mouse at 80 mg/kg, po administered as single dose and measured upto 24 hrs; format: ADME, organism-based; parameters: time < 24 hrs, dose 80 mg/kg, route po; conditions: in vivo
[16] = AUC (0 to 24 hrs) in Kunming mouse at 80 mg/kg, po administered as single dose and measured upto 24 hrs; format: ADME, organism-based; parameters: time < 24 hrs, dose 80 mg/kg, route po; conditions: in vivo
Mus musculus [17] = test: Antidepressant activity in kunming mouse assessed as decrease in 5-HIAA level in frontal cortex at 160 mg/kg, po measured after 14 days by HPLC-ECD analysis; format: functional, organism-based; conditions: time 14.0 day; outline: as §1
[18] = Half-life in Kunming mouse at 80 mg/kg, po administered as single dose and measured upto 24 hrs; format: ADME, organism-based; conditions: in vivo
Mus musculus [19] = test: Antidepressant activity in kunming mouse assessed as decrease in DOPAC level in hypothalamus at 160 mg/kg, po measured after 14 days by HPLC-ECD analysis; format: functional, organism-based; conditions: time 14.0 day; outline: as §1
[20] = Subacute toxicity in Kunming mouse assessed as animal death at 240 mg/kg, po administered for 14 days; format: organism-based; conditions: in vivo, 336 h, time 14 day; outline: as §3
[21] = Subacute toxicity in Kunming mouse assessed as effect on liver structure at 240 mg/kg, po administered for 14 days; format: organism-based; conditions: in vivo, 336 h, time 14 day; outline: as §3
Mus musculus [22] = test: Antidepressant activity in Kunming mouse assessed as decrease in immobility time at 40 mg/kg, po and measured after 14 days by forced swim test relative to control; format: functional; parameters: scale not given: the % may be the effect or the level left; conditions: time 14 day; outline: as §4
[23] = Tmax in Kunming mouse at 80 mg/kg, po administered as single dose and measured upto 24 hrs; format: ADME, organism-based; conditions: in vivo

T2 sequence (P48039 whole entry): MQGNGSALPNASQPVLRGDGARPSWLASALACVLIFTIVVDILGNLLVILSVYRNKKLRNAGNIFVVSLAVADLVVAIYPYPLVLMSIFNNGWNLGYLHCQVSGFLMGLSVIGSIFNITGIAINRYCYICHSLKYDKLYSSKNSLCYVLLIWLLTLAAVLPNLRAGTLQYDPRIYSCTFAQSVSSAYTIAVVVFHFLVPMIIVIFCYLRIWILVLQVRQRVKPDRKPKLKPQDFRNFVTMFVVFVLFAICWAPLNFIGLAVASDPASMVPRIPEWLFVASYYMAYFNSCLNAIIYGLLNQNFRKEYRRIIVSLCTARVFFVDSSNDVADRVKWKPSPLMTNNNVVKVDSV

For `COc1cc2c(CN3CCN(C)CC3)coc2cc1C`, which EC50 [1] is on record?
The EC50 was 260 µM.

What about the Activity (Mus musculus [2]) of the same compound?
The Activity was “Active”.

What about the Emax [3] of the same compound?
Its Emax is 57%.

And the Activity (Mus musculus [4])?
Its Activity is “Active”.

What about the Activity (Mus musculus [5]) of the same compound?
Its Activity is “Active”.

And the Activity [6]?
Its Activity is “Non-Toxic”.

What about the Activity (Mus musculus [7]) of the same compound?
Its Activity is 26%.

And the Activity (Mus musculus [8])?
The Activity was “Active”.

And the Activity (Mus musculus [9])?
The Activity was “Active”.

And the EC50 [10]?
Its EC50 is 21 µM.

And the Activity (Mus musculus [11])?
Its Activity is “Active”.

And the Activity (Mus musculus [12])?
Its Activity is “Active”.

And the Activity (Mus musculus [13])?
The Activity was “Active”.

And the Activity (Mus musculus [14])?
Its Activity is “Active”.

What about the Cmax [15] of the same compound?
The Cmax was 1340 ng/mL.

And the AUC [16]?
The AUC was 5400 ng·h/mL.

And the Activity (Mus musculus [17])?
Its Activity is “Active”.

And the half-life [18]?
The half-life was 5.47 h.

And the Activity (Mus musculus [19])?
Its Activity is “Active”.

What about the Activity [20] of the same compound?
The Activity was “Non-Toxic”.

And the Activity [21]?
The Activity was “Non-Toxic”.

What about the Activity (Mus musculus [22]) of the same compound?
The Activity was 26%.

What about the Tmax [23] of the same compound?
The Tmax was 4.98 min.
